Results from ChEMBL document CHEMBL1140319, “The taming of capsaicin. Reversal of the vanilloid activity of N-acylvanillamines by aromatic iodination” (J Med Chem, 2005).

How the values were obtained:
[1] = target: T1, Transient receptor potential cation channel subfamily V member 1 (Homo sapiens, UniProt Q8NER1); assay: Inhibition of 100 nM capsaicin effect on intracellular [Ca2+] concentration in HEK293 cells expressing human TRPV1; format: cell-based
Outline: (§1)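 HEK293 cells stably overexpressing human TRPV1, grown in MEM with nonessential amino acids, 10% FCS and 0.2 mM glutamine. Plated on poly-L-lysine one day before use. Loaded 2 h at 25 °C with 4 μM Fluo-3 AM plus 0.04% Pluronic, then trypsinized into Tyrode pH 7.4 in a stirred cuvette. Compounds added 10 min before 100 nM capsaicin. IC50 from half-maximal inhibition.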

[2] = target: T1, Transient receptor potential cation channel subfamily V member 1; assay: Inhibition of 100 nM capsaicin effect on intracellular [Ca2+] concentration in HEK293 cells expressing human TRPV1; (weak agonist activity); format: functional, cell-based
Outline: as §1, with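 “capsaicin. Fluorescence read at 25 °C (ex 488/em 540 nm).” for “capsaicin.”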

T1 sequence (Q8NER1 whole entry): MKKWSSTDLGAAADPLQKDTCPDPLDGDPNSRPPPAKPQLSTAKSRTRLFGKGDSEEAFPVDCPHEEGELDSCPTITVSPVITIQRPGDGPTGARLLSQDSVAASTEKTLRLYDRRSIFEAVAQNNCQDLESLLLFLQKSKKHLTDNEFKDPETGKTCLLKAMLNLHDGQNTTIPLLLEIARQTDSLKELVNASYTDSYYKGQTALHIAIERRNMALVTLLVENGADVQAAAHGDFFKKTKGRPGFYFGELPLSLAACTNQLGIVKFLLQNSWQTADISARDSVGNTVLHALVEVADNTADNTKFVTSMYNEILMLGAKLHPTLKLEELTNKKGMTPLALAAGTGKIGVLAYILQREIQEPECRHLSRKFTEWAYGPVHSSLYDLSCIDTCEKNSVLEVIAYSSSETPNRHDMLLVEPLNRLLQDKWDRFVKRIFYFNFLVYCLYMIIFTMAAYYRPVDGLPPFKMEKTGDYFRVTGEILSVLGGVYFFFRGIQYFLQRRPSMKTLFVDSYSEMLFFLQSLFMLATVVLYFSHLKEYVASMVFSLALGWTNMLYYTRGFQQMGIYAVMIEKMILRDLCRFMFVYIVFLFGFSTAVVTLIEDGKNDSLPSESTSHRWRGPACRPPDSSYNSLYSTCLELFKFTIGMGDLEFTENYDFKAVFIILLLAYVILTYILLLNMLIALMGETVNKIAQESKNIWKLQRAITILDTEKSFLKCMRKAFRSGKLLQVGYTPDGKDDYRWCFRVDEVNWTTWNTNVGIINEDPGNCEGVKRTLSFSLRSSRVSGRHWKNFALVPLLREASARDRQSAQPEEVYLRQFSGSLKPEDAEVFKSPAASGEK

CCCCCCCCC(=O)NCc1cc(OC)c(O)cc1I
IC50 [1]: 10 nM

CCCCCCCCC(=O)NCc1cc(OC)c(O)cc1Cl
IC50 [1]: 50.3 nM

CCCCCCCCC(=O)NCc1ccc(O)c(OC)c1NC(C)=O
IC50 [1]: 9540 nM

CCCCCCCCC(=O)NCc1cc(OC)c(O)cc1Br
IC50 [1]: 16.1 nM

CCCCCCCCC(=O)NCc1ccc(O)c(OC)c1[N+](=O)[O-]
IC50 [1]: 11000 nM

CCCCCCCCC(=O)NCc1cc(Cl)c(O)c(OC)c1
IC50 [1]: 631 nM

CCCCCCCCC(=O)NCc1cc(OC)c(O)c(-c2cc(CNC(=O)CCCCCCCC)cc(OC)c2O)c1
IC50 [2]: > 20000 nM

CCCCCCCCC(=O)NCc1cc(I)c(O)c(OC)c1
IC50 [1]: 126 nM

CCCCC/C=C/C/C=C/C/C=C/C/C=C/CCCC=O
IC50 [1]: 51 nM

C=C(C)[C@]12C[C@@H](C)[C@@]3(OCc4ccccc4)[C@@H](C=C(COC(=O)Cc4cc(I)c(O)c(OC)c4)C[C@]4(O)C(=O)C(C)=C[C@@H]34)[C@H]1OCO2
IC50 [1]: 0.4 nM

CCCCCCCCC(=O)NCc1cc(Br)c(O)c(OC)c1
IC50 [1]: 252 nM

Oc1cc2c(cc1O)CN(C(=S)NCCc1ccc(Cl)cc1)CCC2 [CAPSAZEPINE]
IC50 [1]: 56.2 nM
